ChEMBL document CHEMBL1153096, “Properly substituted 1,4-dioxane nucleus favours the selective M3 muscarinic receptor activation” (Bioorg Med Chem, 2009)
Activity calls are given as the source filed them. The rule behind the calls is not given here.

Experiments:
[1] = biological target: Muscarinic acetylcholine receptor M3 (Cavia porcellus) (UniProt Q8VH26); assay: Agonist activity at muscarinic M3 receptor in guinea pig ileum assessed as inhibition of electrically-stimulated muscle contraction; format: functional, tissue-based
Chain of Muscarinic acetylcholine receptor M3 (Cavia porcellus) (Q8VH26 1-587): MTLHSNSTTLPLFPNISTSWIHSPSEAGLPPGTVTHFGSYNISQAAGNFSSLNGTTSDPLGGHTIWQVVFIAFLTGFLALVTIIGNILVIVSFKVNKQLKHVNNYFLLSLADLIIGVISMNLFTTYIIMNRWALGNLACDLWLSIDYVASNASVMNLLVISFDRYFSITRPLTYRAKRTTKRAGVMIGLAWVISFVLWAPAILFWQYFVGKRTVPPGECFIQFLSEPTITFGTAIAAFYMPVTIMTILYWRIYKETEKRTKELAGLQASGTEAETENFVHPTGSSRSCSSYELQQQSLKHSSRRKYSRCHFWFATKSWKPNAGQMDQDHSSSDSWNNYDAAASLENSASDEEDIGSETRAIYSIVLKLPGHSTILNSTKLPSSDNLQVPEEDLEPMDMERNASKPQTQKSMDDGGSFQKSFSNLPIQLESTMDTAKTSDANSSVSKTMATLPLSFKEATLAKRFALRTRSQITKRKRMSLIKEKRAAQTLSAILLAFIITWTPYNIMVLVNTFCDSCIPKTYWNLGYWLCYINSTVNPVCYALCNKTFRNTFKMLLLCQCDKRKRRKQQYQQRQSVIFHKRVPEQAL
Procedure, shortened: (§1)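 Male guinea pig (250-350 g, fasted 24 h) ileal segments 2-3 cm, 1.0 g tension, 37 °C, Krebs-Henseleit with carbogen; 45 min equilibration, isometric contractions. Cumulative agonist concentration-response curves; pD2 by linear regression; intrinsic activity relative to bethanechol maximum; means ± SEM of four to six experiments.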

[2] = biological target: T1, Muscarinic acetylcholine receptor M1 (Homo sapiens, UniProt P11229); assay: Displacement of [3H]NMS from human muscarinic M1 receptor expressed in CHO cells by microplate scintillation counting; format: cell-based
T1 sequence (P11229 whole entry): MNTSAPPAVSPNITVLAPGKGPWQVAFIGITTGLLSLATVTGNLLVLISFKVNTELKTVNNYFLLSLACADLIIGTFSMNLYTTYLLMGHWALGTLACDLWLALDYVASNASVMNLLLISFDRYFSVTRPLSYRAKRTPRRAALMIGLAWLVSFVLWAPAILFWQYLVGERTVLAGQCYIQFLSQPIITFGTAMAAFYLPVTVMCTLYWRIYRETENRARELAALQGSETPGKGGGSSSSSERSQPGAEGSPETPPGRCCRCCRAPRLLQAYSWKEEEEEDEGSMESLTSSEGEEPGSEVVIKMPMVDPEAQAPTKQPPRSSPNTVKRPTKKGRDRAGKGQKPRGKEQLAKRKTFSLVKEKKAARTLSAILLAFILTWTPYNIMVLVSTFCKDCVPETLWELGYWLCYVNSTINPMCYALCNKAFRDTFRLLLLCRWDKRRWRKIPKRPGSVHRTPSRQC

Cavia porcellus [3] = species on record: Cavia porcellus; assay: Antagonist activity at muscarinic M4 receptor in guinea pig lung assessed as effect on muscle contraction up to 10 uM; format: functional
[4] = biological target: Muscarinic acetylcholine receptor M3 (Homo sapiens, UniProt P20309); assay: Displacement of [3H]NMS from human muscarinic M3 receptor expressed in CHO cells by microplate scintillation counting; format: cell-based
Chain of Muscarinic acetylcholine receptor M3 (P20309 whole entry): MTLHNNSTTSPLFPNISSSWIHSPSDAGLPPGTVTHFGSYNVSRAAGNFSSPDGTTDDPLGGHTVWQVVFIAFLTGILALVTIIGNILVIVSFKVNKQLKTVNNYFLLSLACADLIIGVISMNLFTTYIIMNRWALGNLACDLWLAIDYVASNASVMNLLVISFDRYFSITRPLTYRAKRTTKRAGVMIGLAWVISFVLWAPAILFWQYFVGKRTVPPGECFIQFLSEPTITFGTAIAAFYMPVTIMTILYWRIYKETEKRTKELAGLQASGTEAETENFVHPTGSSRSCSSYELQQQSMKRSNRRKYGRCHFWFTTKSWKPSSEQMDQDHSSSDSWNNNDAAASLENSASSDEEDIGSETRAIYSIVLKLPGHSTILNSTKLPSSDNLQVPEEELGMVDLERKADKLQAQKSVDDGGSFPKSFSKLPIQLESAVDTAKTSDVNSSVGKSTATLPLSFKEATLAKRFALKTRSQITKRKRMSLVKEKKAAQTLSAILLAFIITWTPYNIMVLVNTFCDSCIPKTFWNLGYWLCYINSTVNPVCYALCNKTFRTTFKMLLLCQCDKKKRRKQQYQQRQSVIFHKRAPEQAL

Cavia porcellus [5] = species on record: Cavia porcellus; assay: Intrinsic activity at muscarinic M2 receptor in guinea pig atrium assessed as inhibition of electrically-stimulated muscle contraction relative to bathanecol; format: tissue-based; conditions: Cardiac atrium
[6] = biological target: T2, Muscarinic acetylcholine receptor M2 (Homo sapiens, UniProt P08172); assay: Displacement of [3H]NMS from human muscarinic M2 receptor expressed in CHO cells by microplate scintillation counting; format: cell-based
T2 sequence (P08172 whole entry): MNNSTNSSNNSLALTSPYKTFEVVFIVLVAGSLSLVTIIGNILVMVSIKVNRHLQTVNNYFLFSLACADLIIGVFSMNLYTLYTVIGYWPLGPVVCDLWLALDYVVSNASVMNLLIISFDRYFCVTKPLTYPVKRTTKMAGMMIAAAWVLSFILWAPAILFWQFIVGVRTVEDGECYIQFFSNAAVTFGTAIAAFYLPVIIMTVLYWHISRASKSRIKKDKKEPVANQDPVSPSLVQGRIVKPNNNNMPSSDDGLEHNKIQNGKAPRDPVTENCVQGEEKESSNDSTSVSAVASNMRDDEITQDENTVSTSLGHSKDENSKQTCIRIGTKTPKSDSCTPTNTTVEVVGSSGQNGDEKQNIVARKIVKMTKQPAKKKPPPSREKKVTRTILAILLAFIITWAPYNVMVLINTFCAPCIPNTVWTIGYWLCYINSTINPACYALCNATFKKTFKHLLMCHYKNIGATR

Oryctolagus cuniculus [7] = species on record: Oryctolagus cuniculus; assay: (§2) Agonist activity at muscarinic M1 receptor in New Zealand White rabbit vas deferens assessed as inhibition of electrically-stimulated muscle contraction; format: functional
Procedure, shortened: (§3)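 Prostatic portion of male-free-listed New Zealand white rabbit (3.0-3.5 kg, fasted 24 h) vas deferens in modified Krebs, 31 °C, 95% O2-5% CO2; 45 min stabilisation, field stimulation 2 Hz, 5 ms, 5 V; isometric recording. Cumulative concentration-response curves; pD2 by linear regression; intrinsic activity as fraction of McN-A-343 maximum; means ± SEM of four to six experiments.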

Oryctolagus cuniculus [8] = species on record: Oryctolagus cuniculus; assay: Antagonist activity at muscarinic M1 receptor in New Zealand White rabbit vas deferens assessed as effect on muscle contraction up to 30 uM; format: functional, tissue-based
[9] = biological target: T3, Muscarinic acetylcholine receptor M4 (Homo sapiens, UniProt P08173); assay: Displacement of [3H]NMS from human muscarinic M4 receptor expressed in CHO cells by microplate scintillation counting; format: cell-based
T3 sequence (P08173 whole entry): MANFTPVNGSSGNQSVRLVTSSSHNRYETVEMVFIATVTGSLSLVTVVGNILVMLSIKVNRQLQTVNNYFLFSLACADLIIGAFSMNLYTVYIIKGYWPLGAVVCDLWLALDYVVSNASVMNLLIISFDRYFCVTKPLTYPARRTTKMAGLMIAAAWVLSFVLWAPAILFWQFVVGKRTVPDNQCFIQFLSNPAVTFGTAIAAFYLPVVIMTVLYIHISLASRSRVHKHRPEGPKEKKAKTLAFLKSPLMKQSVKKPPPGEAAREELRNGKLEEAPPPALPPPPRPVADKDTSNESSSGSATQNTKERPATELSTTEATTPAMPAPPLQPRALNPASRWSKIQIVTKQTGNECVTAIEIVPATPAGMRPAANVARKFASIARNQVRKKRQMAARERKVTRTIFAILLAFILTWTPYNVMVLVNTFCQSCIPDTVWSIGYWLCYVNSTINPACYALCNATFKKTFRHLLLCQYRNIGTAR

[10] = Agonist activity at muscarinic M2 receptor in guinea pig atrium assessed as inhibition of electrically-stimulated muscle contraction; format: functional, Cavia porcellus, Cardiac atrium
[11] = biological target: Muscarinic acetylcholine receptor M3 (Cavia porcellus) (UniProt Q8VH26); assay: Intrinsic activity at muscarinic M3 receptor in guinea pig ileum assessed as inhibition of electrically-stimulated muscle contraction relative to bathanecol; format: tissue-based; procedure, shortened: as §1
[12] = biological target: T4, Muscarinic acetylcholine receptor M5 (Homo sapiens, UniProt P08912); assay: Displacement of [3H]NMS from human muscarinic M5 receptor expressed in CHO cells by microplate scintillation counting; format: cell-based
T4 sequence (P08912 whole entry): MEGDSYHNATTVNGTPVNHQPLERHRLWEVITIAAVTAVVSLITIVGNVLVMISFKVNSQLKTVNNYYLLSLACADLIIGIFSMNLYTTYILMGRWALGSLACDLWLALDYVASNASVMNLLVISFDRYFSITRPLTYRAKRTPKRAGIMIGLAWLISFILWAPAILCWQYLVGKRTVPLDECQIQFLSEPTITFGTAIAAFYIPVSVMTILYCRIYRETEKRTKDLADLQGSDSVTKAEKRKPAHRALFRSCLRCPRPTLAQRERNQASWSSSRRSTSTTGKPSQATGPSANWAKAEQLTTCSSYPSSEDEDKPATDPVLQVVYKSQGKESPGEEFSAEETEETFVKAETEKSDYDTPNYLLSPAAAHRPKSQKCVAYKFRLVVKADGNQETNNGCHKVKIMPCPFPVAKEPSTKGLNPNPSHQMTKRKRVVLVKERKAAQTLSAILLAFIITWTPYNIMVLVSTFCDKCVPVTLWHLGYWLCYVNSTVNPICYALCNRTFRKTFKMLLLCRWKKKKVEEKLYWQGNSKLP

[13] = Agonist activity at muscarinic M4 receptor in guinea pig lung assessed as inhibition of electrically-stimulated muscle contraction; format: functional, Cavia porcellus
Cavia porcellus [14] = species on record: Cavia porcellus; assay: Selectivity ratio of pD2 for guinea pig muscarinic M4 receptor to pD2 for guinea pig muscarinic M3 receptor
Cavia porcellus [15] = species on record: Cavia porcellus; assay: Intrinsic activity at muscarinic M4 receptor in guinea pig lung assessed as inhibition of electrically-stimulated muscle contraction relative to bathanecol
Procedure, shortened: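 Male guinea pig peripheral lung strips (15 × 2 × 2 mm) from lower lobe, 0.3 g resting tension, 37 °C, Krebs-Henseleit with carbogen; 45 min equilibration, isometric contractions. Cumulative agonist concentration-response curves; pD2 by linear regression; intrinsic activity relative to bethanechol maximum; means ± SEM of four to six experiments.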

Cavia porcellus [16] = species on record: Cavia porcellus; assay: Selectivity ratio of pD2 for guinea pig muscarinic M3 receptor to pD2 for guinea pig muscarinic M2 receptor
Cavia porcellus [17] = species on record: Cavia porcellus; assay: Antagonist activity at muscarinic M2 receptor in guinea pig atrium assessed as effect on muscle contraction up to 10 uM; format: functional, tissue-based; conditions: Cardiac atrium
[18] = biological target: Muscarinic acetylcholine receptor M3 (Cavia porcellus) (UniProt Q8VH26); conditions: Ileum
Cavia porcellus [19] = species on record: Cavia porcellus; conditions: Cardiac atrium
[20] = as §2; format: functional, Oryctolagus cuniculus; procedure, shortened: as §3
Oryctolagus cuniculus [21] = species on record: Oryctolagus cuniculus; assay: Intrinsic activity at muscarinic M1 receptor in New Zealand White rabbit vas deferens assessed as inhibition of electrically-stimulated muscle contraction relative to McN-A-343; format: tissue-based; procedure, shortened: as §3

| Structure (SMILES) | pD2 [1] | Ki [2] | pKb (Cavia porcellus [3]) | Ki [4] | Intrinsic activity (Cavia porcellus [5]) | Ki [6] | pD2 (Oryctolagus cuniculus [7]) | pKb (Oryctolagus cuniculus [8]) | Ki [9] | pD2 [10] | Intrinsic activity [11] | Ki [12] | pD2 [13] | further results |
| --- | --- | --- | --- | --- | --- | --- | --- | --- | --- | --- | --- | --- | --- | --- |
| CC1(C)OC[C@@H](C[N+](C)(C)C)OC1(C)C.[I-] | 5.09 | > 100 µM | inactive | 40.7 µM | 0.71 | 46.8 µM | inactive | inactive | 53.7 µM | 5.12 | 0.93 | 66.1 µM |  |  |
| C[C@H]1OC[C@@H](C[N+](C)(C)C)O[C@@H]1C.[I-] (relative stereo) | 6.7 | > 100 µM |  | > 100 µM | 0.89 | 16.6 µM |  |  | > 100 µM | 5.01 | 1.18 | > 100 µM | 4.59 | Selectivity ratio (Cavia porcellus [14]): 141; Intrinsic activity (Cavia porcellus [15]): 0.65; Selectivity ratio (Cavia porcellus [16]): 49 |
| C[C@@H]1OC[C@@H](C[N+](C)(C)C)O[C@@H]1C.[I-] (relative stereo) | 4.91 | > 100 µM | inactive | > 100 µM | 0.27 | 89.1 µM | inactive | inactive | > 100 µM | 5.04 | 0.85 | > 100 µM |  |  |
| CC(C[N+](C)(C)C)OC(N)=O.[Cl-] (stereo not given) [BETHANECHOL CHLORIDE] | 6.16 |  |  |  |  |  |  |  |  | 5.88 |  |  | 5.01 |  |
| C[C@@H]1O[C@H](C[N+](C)(C)C)CO[C@@H]1C.[I-] (relative stereo) | 5.27 | > 100 µM |  | > 100 µM | 0.91 | 20 µM |  |  | > 100 µM | 5.18 | 1 | 97.7 µM | 5 | Intrinsic activity (Cavia porcellus [15]): 0.5 |
| C[C@H]1O[C@H](C[N+](C)(C)C)COC1(C)C (relative stereo) | inactive | 95.5 µM | inactive | 46.8 µM |  | 72.4 µM | inactive | inactive | 87.1 µM |  |  | 83.2 µM |  | pKb (Cavia porcellus [17]): inactive; pKb [18]: inactive; pKb (Cavia porcellus [19]): inactive |
| C[C@H]1COC[C@@H](C[N+](C)(C)C)O1.[I-] (relative stereo) | 7.34 |  |  |  | 1 | 1.58 µM |  |  | 11.5 µM |  |  | 7.76 µM |  | pD2 [20]: 5.65; Intrinsic activity (Oryctolagus cuniculus [21]): 1 |
